# Bioassay records from PubChem.
# Xi reactivation = activators of inactive X chromosome reactivation, primary screen, imaging, XiGFP fibroblasts, GFP high-content imaging, set 2; AID 743238, 2013; hit rate 0.055% among 360,000; XiGFP mouse fibroblasts, % GFP-positive cells imaging, 3 d; cells co-treated with 5-aza-dC sensitizer; scaled so ellipticine positive control = 100%; activation, % at 7.58 µM;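 active = mean normalized replicate activation at least 10% and every replicate at or above 10%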;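 note: 0% = median of on-plate neutral control wells and 100% = ellipticine 6 µM median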
#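 Schedule: 3 d treatment, 15 min room-temperature fixation; system: 68-5-11 XiGFP fibroblast line; buffer or medium: DMEM plus 5-aza-dC sensitizer; control set: ellipticine 6 µM positive control; compound: one concentration, pinned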
# NSD2 HMT inh = NSD2 histone methyltransferase inhibitors, primary screen, biochemical, AlphaScreen, single concentration, set 2 | Histone-lysine N-methyltransferase NSD2 (Homo sapiens), O96028 | NSD2 peptide methylation, 120 min | inhibition, % at 12.5 µM | hit rate 0.54% among 310,000; in the data active = inhibition above about 50%
# Target sequence (O96028 whole entry, looked up): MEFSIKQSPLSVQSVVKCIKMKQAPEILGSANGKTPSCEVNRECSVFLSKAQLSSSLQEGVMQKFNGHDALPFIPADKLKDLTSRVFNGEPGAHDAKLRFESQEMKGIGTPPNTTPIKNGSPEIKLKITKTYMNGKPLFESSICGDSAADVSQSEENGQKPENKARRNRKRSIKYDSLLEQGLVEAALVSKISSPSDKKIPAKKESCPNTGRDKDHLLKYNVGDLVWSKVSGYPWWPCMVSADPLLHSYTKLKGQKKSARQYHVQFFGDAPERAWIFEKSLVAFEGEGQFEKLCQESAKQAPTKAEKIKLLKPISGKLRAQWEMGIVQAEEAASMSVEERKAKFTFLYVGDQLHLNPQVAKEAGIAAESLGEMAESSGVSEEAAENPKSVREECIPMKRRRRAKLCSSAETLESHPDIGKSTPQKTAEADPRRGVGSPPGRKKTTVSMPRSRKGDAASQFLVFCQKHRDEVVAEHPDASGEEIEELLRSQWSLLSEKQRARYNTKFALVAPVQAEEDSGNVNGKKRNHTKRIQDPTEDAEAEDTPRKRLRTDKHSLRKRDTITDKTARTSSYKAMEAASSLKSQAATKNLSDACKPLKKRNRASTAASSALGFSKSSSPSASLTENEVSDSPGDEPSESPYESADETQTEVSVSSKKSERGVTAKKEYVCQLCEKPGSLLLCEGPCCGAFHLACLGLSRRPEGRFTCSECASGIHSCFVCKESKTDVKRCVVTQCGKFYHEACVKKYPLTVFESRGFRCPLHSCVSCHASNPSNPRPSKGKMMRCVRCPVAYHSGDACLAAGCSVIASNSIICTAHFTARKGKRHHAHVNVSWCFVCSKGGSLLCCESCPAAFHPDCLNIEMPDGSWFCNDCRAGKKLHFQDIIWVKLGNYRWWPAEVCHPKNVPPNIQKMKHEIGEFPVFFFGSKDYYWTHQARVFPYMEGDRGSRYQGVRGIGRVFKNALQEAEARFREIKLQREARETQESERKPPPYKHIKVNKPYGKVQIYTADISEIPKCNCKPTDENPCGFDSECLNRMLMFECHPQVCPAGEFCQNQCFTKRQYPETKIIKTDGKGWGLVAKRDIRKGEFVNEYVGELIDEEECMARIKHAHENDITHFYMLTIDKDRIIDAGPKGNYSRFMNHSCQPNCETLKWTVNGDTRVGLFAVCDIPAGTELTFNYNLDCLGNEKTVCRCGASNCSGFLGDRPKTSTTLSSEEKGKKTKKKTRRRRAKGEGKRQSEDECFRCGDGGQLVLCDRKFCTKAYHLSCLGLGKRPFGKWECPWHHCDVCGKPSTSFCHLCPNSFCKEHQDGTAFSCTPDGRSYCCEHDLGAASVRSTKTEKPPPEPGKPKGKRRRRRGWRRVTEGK
# SR-BI DiI inh = inhibitors of SR-BI mediated HDL lipid uptake, primary screen, ldlA[mSR-BI] cells, fluorescence, single point. hit rate 0.96% among 320,000. AID 488896, 2010. Scavenger receptor class B member 1 (Mus musculus), Q61009. ldlA[mSR-BI] CHO cells, DiI-HDL uptake fluorescence, 3 h. inhibition, % at 12.5 µM;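 active = mean replicate inhibition of at least 70% and a set share of replicates each scoring 70 or more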;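 note: 0% = median of neutral control wells and 100% = median of positive control wells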
# HGIII-sPLA2 inh = human group III sPLA2 inhibitors, primary screen, biochemical, QFRET, BODIPY PC-A2 liposome substrate; QFRET BODIPY PC-A2 liposome hydrolysis, fluorescence; inhibition, % at 12.2 µM; hit rate 0.56% among 370,000; AID 743126, 2013;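 active = inhibition above mean plus 3 SD of compounds lying within the high and low control bounds, cut at about 19% in these data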;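 note: 0% = median of test compound wells and 100% = no enzyme DMSO wells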
# SR-BI DiI-HDL act = activators of SR-BI mediated DiI-HDL uptake, primary screen, ldlA[mSR-BI] CHO cells, DiI fluorescence | 3 h; 100 = double the neutral-control signal | AID 504775, 2011 | hit rate 0.096% among 320,000 | activation, % at 12.5 µM;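 active = mean replicate activation of at least 60% and every replicate at or above 60%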;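 note: 0% = median plate neutral-control signal and 100% = twice that signal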
#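 Material: SR-BI-overexpressing, LDLR-lacking CHO cells; schedule: compound exposure 3 h, 37 °C; reagent: DiI-labelled HDL at 10 µg/mL final; technique: bottom-read fluorescence, 550/595 nm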
# ARNT-TACC3 inh = disruptors of ARNT/TACC3 protein interaction, primary screen, biochemical, AlphaScreen, single concentration; AlphaScreen His-ARNT PAS-B/GST-TACC3 binding, luminescence; TACC3 fragment carries E629A point mutation; Transforming acidic coiled-coil-containing protein 3 (Homo sapiens), Q9Y6A5; hit rate 0.66% among 390,000; inhibition, % at 9.99 µM; AID 623870, 2012;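 active = mean inhibition of replicates at least 50% and at least half of replicates each reaching 50%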;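 note: 0% = complete ARNT plus TACC3 wells and 100% = ARNT alone without TACC3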
# DiI quencher = counter-screen for SR-BI lipid transfer inhibitors: DiI fluorescence quenchers. hit rate 20% among 470. shares compounds with SR-BI DiI inh. cell-free DiI-HDL fluorescence quenching, 30 min. AC50, µM (series often up to 35 µM), for the others: at the top dose activity change, negative = quenching;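 active = quenching, a falling signal, with AC50 below a set limit tied to the top valid dose, actives reach about 32 µM in these data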
# ARNT Alpha ctr-1 = AlphaScreen signal interference compounds, dose response, artefact control for ARNT-TACC3 interaction inhibitor project, biochemical, luminescence, cherry-pick; shares compounds with ARNT-TACC3 inh; AID 651705, 2012; His-ARNT PASB-GST AlphaScreen artifact counter-screen; hit rate 50% among 1,200; AC50, µM (highest dose often 68 µM), for inactives: top-dose activity change, negative = signal decrease;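 active = every separate test run was called active for a drop in luminescence, with AC50 within twice the top valid dose, actives reach about 71 µM in these data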
# ARNT Alpha ctr-2 = AlphaScreen signal interference by compounds, dose response, artefact control for ARNT/TACC3 disruptor project, biochemical, dual-tagged ARNT, dry powder. Dual-tagged His-ARNT PASB-GST AlphaScreen artifact counter-screen. shares compounds with ARNT-TACC3 inh. hit rate 70% among 45. AC50, µM;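 active = luminescence drop, with half-maximal potency fitted within twice the sample's top valid dose, cut at about 70 µM in these data; inactive = the rest, including signal moving the wrong way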
# hGIII sPLA2 conf = human group III sPLA2 inhibitors, confirmation, biochemical, QFRET, triplicate; shares compounds with HGIII-sPLA2 inh; recombinant hGIII-sPLA2, BODIPY PC-A2 QFRET fluorescence; inhibition, % at 12.2 µM; hit rate 34% among 2,000; AID 743280, 2014;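 active = mean inhibition across triplicates above the hit cutoff set in the earlier primary screen, cut at about 19% in these data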;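 note: 0% = enzyme with DMSO and 100% = DMSO wells lacking enzyme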
# 535nm interf = 535nm fluorescence optical interference, confirmation, artefact control for HGIII-sPLA2 inhibitor project, biochemical, QFRET. shares compounds with HGIII-sPLA2 inh. BODIPY FL product fluorescence interference. inhibition, % at 12.2 µM. hit rate 8.5% among 2,000;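 active = average inhibition above the solvent-only control mean plus 3 SD, cut at about 6% in these data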;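 note: 0% = DMSO with substrate plus product and 100% = DMSO with substrate alone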
# An asterisk follows results filed as active; ? = inconclusive; . = no result given; [ ] = dose if it differs, or a comment. Hits are enriched below; roughly 2% of the tested compounds scored in any of these assays.
SMILES,Xi reactivation,NSD2 HMT inh,SR-BI DiI inh,HGIII-sPLA2 inh,SR-BI DiI-HDL act,ARNT-TACC3 inh,DiI quencher,others
Cc1c(C(=O)N(C)C)sc2nc(-c3ccccn3)[nH]c(=O)c12,.,-1,-27,5,27,72*,.,ARNT Alpha ctr-1=23µM*;ARNT Alpha ctr-2=15*
CCCCCCCCOC(=O)CCc1c(C)[nH]c(=S)[nH]c1=O,.,-1,80*,-5,-80,-6,-2%,
C[C@@H]1CN([C@@H](C)CO)C(=O)c2cc(NS(=O)(=O)c3cccs3)ccc2O[C@@H](C)CCCCO[C@@H]1CN(C)C(=O)CCCN(C)C,0,.,.,.,.,-2,.,
Cc1nn(Cc2c(Cl)cccc2Cl)c(C)c1NC(=O)CCCn1nc([N+](=O)[O-])c(Cl)c1C,0,0,80*,3,-80,1,-7%,
CCc1cc(CNC(=O)C2CCC(=O)N(CCc3cccc(F)c3)C2)on1 (configuration not stated),0,-2,-6,2,6,3,-1%,
CC1C(=O)C(C)C(c2ccc(Br)cc2)NC1c1ccc(Br)cc1 (configuration not stated),0,-2,-6,1,6,-5,.,
COc1ccc(CNC(=O)C(c2ccc(C)cc2)N(Cc2cccs2)C(=O)c2ccc3c(c2)OCCO3)cc1 (configuration not stated),.,-2,26,-1,-26,36,-1%,
N#C[C@@H]1[C@H](c2ccccc2-c2cccc(F)c2)[C@H](CO)N1C(=O)C1CCOCC1,0,.,.,.,.,.,.,
COc1ccc(CCNS(=O)(=O)c2ccc3c(c2)CC(C)N3C(=O)C2CC2)cc1OC (configuration not stated),0,0,.,-4,.,.,.,
O=C(Nc1ncc(-c2ccccc2)o1)c1cc(-c2ccccc2)on1,.,.,.,.,.,.,.,ARNT Alpha ctr-1=-4%[38 µM]
CN(C)CCNC(=O)c1cc(-c2ccccc2)on1,.,.,.,.,.,.,.,ARNT Alpha ctr-1=-1%[38 µM]
COc1ccc(-c2nn(-c3ccccc3)cc2/C=N/Nc2ccc3ccccc3n2)cc1OC,0,-2,33,-9,-33,2,.,
COCc1cc(=O)oc2cc(NC(=O)c3ccc(C(C)(C)C)cc3)ccc12,.,0,?,.,-71,2,3%,
Cc1nnc(NC(=O)c2ccc(S(=O)(=O)N3CCCCC3)cc2)o1,.,.,.,.,.,.,.,ARNT Alpha ctr-2=>136
COc1ccc(C(=O)CSc2nnc(CNC(=O)c3ccc(S(=O)(=O)N(C)C)cc3)o2)cc1,0,1,78*,-24,-78,-3,0%,
COc1ccc([C@H]2/C=C\CN(S(=O)(=O)c3ccc(C)cc3)[C@@H](C)C(=O)N2Cc2ccc(F)cc2)cc1,0,.,51,-6,-51,-1,-2%,
O=C(Nc1nc(-c2ccccn2)cs1)c1ccc(-c2ccccc2F)o1,0,-2,4,21*,-4,44,-14%,hGIII sPLA2 conf=24*;535nm interf=4
CC1CN(c2oc(COc3ccc(Cl)cc3Cl)nc2C#N)CC(C)O1 (configuration not stated),.,0,81*,4,-81,32,1%,
CCCc1nnc(NS(=O)(=O)c2ccc(C)cc2)o1,0,-1,-11,11,11,64*,.,ARNT Alpha ctr-1=0%
COc1ccc(Cl)cc1NC(=O)CCCn1c(=O)c2cccn2c2cccnc21,0,-2,.,14,.,.,.,
CC(=O)NCCC1CCN(C(=O)c2cc(COc3ccc(C)nc3)on2)CC1,0,-3,76*,-1,-76,1,-6%,
Cc1ccc(-c2nc(NCCCN(C)C)c3ccccc3n2)cc1,0,.,.,-19,.,.,.,
CCN1CCN(C(=O)Nc2cccc3ccccc23)CC1,.,1,-8,5,8,-5,.,
CSCCC(NC(=O)c1ccc(Cl)cc1Cl)C(=O)OC(C)C(=O)NCc1ccco1 (configuration not stated),0,-2,20,3,-20,-4,.,
COc1ccc(-c2nnn(CC(=O)N(CC(=O)NC3CCCC3)c3cccc(C)c3)n2)cc1OC,.,-1,83*,-14,-83,-11,0%,
SMILES,Xi reactivation,NSD2 HMT inh,SR-BI DiI inh,HGIII-sPLA2 inh,SR-BI DiI-HDL act,ARNT-TACC3 inh,DiI quencher,others
COC(=O)c1ccc(NC(=O)CSc2ccc(-c3ccccn3)nn2)cc1,1,0,16,-1,-16,60*,.,ARNT Alpha ctr-1=-37%
Cc1c(Cl)cccc1S(=O)(=O)N1CCC(C(=O)NNC(=O)C2CC2)CC1,0,0,45,1,-45,-6,-1%,
COc1ccc([C@H]2/C=C\CN(S(=O)(=O)c3ccc4ccccc4c3)[C@@H](C)C(=O)N2Cc2ccc(F)cc2)cc1,0,.,72*,-2,-72,11,-1%,
Fc1ccc(-c2cc(-c3cccs3)cc(-c3ccccc3)n2)cc1,0,0,83*,-2,-83,-2,0%,
Cc1noc(C)c1NC(=O)N(C)C[C@H]1Oc2cc(C#CCC(C)C)ccc2S(=O)(=O)N([C@H](C)CO)C[C@@H]1C,0,.,.,.,.,-4,.,
CN1CCN(C2CCN(Cc3ccc(O)c4ncccc34)CC2)CC1,0,.,-27,1,27,65*,.,ARNT Alpha ctr-1=14µM*
